pIC50: −log10 of the molar value.
Columns and labels:
[1] = species: Ovis aries; assay: Selectivity ratio of IC50 for ovine COX1 to IC50 for ovine COX2
Procedure, shortened: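 Ratio of COX-1 IC50 to COX-2 IC50. Both IC50s come from concentration−inhibition curves in the ovine enzyme kit assay, with PGF2α (from SnCl2 reduction of PGH2) measured by enzyme immunoassay.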

[2] = target: T1, Prostaglandin G/H synthase 2 (Ovis aries, UniProt P79208); assay: Inhibition of ovine COX2 assessed as PGF2alpha production by reduction of PGH2 with stannous chloride by enzyme immunoassay
T1 sequence (P79208 whole entry): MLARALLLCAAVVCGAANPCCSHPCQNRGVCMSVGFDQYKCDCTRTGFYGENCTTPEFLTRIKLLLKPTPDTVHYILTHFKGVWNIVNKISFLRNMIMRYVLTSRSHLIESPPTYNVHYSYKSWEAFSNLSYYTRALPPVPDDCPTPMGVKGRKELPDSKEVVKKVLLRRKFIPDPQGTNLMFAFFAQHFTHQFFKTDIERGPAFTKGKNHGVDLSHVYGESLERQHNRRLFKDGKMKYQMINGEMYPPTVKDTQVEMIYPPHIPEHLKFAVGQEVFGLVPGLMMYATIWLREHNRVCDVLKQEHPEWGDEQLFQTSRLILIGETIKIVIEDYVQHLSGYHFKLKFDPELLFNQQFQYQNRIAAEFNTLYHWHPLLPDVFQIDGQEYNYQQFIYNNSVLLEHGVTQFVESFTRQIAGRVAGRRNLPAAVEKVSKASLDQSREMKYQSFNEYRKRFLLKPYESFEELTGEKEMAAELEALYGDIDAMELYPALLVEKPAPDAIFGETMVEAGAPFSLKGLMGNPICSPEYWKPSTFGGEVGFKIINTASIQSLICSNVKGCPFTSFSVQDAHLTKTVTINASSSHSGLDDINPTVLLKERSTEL
Procedure, shortened: (§1)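 Ovine COX-1 or COX-2 from screening kit used per manufacturer; arachidonic acid substrate, PGH2 reduced by SnCl2 to PGF2α and read by enzyme immunoassay. DMSO stock solutions. Percent inhibition relative to control incubations; IC50 obtained from concentration−inhibition response curves. Means ± SEM, n = 2−3.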

[3] = target: T2, Prostaglandin G/H synthase 1 (Ovis aries, UniProt P05979); assay: Inhibition of ovine COX1 assessed as PGF2alpha production by reduction of PGH2 with stannous chloride by enzyme immunoassay; procedure, shortened: as §1
T2 sequence (P05979 whole entry): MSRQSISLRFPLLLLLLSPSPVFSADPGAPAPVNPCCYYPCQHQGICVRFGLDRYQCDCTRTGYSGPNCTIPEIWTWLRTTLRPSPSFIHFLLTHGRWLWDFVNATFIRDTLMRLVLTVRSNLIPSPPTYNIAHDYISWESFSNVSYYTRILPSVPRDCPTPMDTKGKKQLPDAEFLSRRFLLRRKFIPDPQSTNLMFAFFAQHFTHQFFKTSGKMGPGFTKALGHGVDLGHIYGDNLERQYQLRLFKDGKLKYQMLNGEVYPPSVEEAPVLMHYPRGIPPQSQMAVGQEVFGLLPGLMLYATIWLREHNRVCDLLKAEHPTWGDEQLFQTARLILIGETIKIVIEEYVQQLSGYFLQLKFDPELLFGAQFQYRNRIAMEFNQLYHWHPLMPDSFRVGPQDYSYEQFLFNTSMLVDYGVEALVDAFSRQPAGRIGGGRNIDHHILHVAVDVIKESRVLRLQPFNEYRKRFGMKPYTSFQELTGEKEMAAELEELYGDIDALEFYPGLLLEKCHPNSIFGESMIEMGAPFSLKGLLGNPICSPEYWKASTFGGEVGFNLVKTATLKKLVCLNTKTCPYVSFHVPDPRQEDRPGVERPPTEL

[4] = target: T3, Prostaglandin G/H synthase 1 (Ovis aries) (UniProt P05979); assay: Inhibition of ovine COX1 assessed as PGF2alpha production by reduction of PGH2 with stannous chloride at 40 uM by enzyme immunoassay relative to control
T3 sequence (whole entry): T2 sequence (P05979 whole entry)
Procedure, shortened: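 Ovine COX inhibitor screening kit run per manufacturer. Enzyme converts arachidonic acid to PGH2, which SnCl2 reduces to PGF2α, quantified by enzyme immunoassay. DMSO stocks; final test concentration 40 μM. Percent inhibition calculated against control incubations. Means ± SEM, n = 2−3.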

[5] = system: Rattus norvegicus; assay: Antiinflammatory activity in Sprague-Dawley rat assessed as inhibition of carrageenan-induced paw edema at 50 mg/kg, po administered 1 hr before carrageenan challenge measured after 5 hrs relative to control; format: functional
Procedure, shortened: (§2)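 Female Sprague-Dawley rats (160−180 g), fasted overnight, six per group. Samples suspended in freshly prepared 0.5% hydroxypropyl methyl cellulose, given orally; control group received vehicle (normal saline). 1 h after dosing, 100 μL of 1% carrageenan in saline injected subcutaneously into left hind paw. Paw volume read by plethysmometer before and at 3 and 5 h; edema = final minus basal volume. Mean ± SEM, one-way ANOVA with Dunnett's test versus control.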

[6] = system: Rattus norvegicus; assay: Antiinflammatory activity in Sprague-Dawley rat assessed as inhibition of carrageenan-induced paw edema at 50 mg/kg, po administered 1 hr before carrageenan challenge measured after 3 hrs relative to control; format: functional; procedure, shortened: as §2
[7] = system: Rattus norvegicus; assay: Antiinflammatory activity in Sprague-Dawley rat assessed as inhibition of carrageenan-induced paw edema at 100 mg/kg, po administered 1 hr before carrageenan challenge measured after 5 hrs relative to control; format: functional; procedure, shortened: as §2
[8] = system: Rattus norvegicus; assay: Antiinflammatory activity in Sprague-Dawley rat assessed as inhibition of carrageenan-induced paw edema at 100 mg/kg, po administered 1 hr before carrageenan challenge measured after 3 hrs relative to control; format: functional; procedure, shortened: as §2

## COc1c(O)c(C)c(O)c2c(=O)c3c(oc12)C(OC)Oc1ccccc1-3 (racemic)
[1]
  Ratio IC50: 1.09
[2]
  pIC50: 4.50
[3]
  pIC50: 4.48

## COc1c(O)c(C)c(O)c2c(=O)c3c(oc12)C(O)Oc1ccccc1-3 (racemic)
[3]
  pIC50: 4.59

## O=c1c2c(oc3cc(O)cc(O)c13)C(O)Oc1cc(O)ccc1-2 (racemic)
[1]
  Ratio IC50: 0.79
[2]
  pIC50: 4.59
[3]
  pIC50: 4.66

## COC1Oc2ccccc2-c2c1oc1cc(O)cc(O)c1c2=O (racemic)
[4]
  inhibition: 59.4%

## COc1cc(O)c2c(=O)c3c(oc2c1)C(O)Oc1c(O)cccc1-3 (racemic)
[4]
  inhibition: 59.9%

## COc1cc(O)c2c(c1)O[C@@H]1COc3c(O)cccc3[C@@]1(O)C2=O (relative stereo)
[4]
  inhibition: 47.2%

## COC1Oc2ccccc2-c2c1oc1cc(O)c(C)c(O)c1c2=O (centres undefined) [BOERAVINONE A]
[3]
  pIC50: 4.48

## Cc1c(O)cc2oc3c(c(=O)c2c1O)-c1ccccc1OC3O (centres undefined) [BOERAVINONE B]
[5]
  inhibition in vivo at 50 mg/kg: 56.7%
[6]
  inhibition in vivo at 50 mg/kg: 48.3%
[3]
  pIC50: 4.60

## Cc1c(O)cc2oc3c(c(=O)c2c1O)-c1ccc(O)cc1OC3O (centres undefined) [BOERAVINONE E]
[3]
  pIC50: 4.62

## CC(C)Cc1ccc(C(C)C(=O)O)cc1 (centres undefined) [IBUPROFEN]
[7]
  inhibition in vivo at 100 mg/kg: 50.4%
[8]
  inhibition in vivo at 100 mg/kg: 42.7%
[5]
  inhibition in vivo at 50 mg/kg: 43.5%
[6]
  inhibition in vivo at 50 mg/kg: 35.8%

From ChEMBL document CHEMBL2407009, “Rotenoids from Boerhaavia diffusa as potential anti-inflammatory agents” (J Nat Prod, 2013)
